Experimental data: publication PMC2193001 (The Journal of Experimental Medicine, 1999)
Read-outs that look alike come from different tables or passages of the source.

B1: OVA: chicken egg OVA control protein (protein, UniProt P01012 2-386, looked up)
Ovalbumin: GSIGAASMEFCFDVFKELKVHHANENIFYCPIAIMSALAMVYLGAKDSTRTQINKVVRFDKLPGFGDSIEAQCGTSVNVHSSLRDILNQITKPNDVYSFSLASRLYAEERYPILPEYLQCVKELYRGGLEPINFQTAADQARELINSWVESQTNGIIRNVLQPSSVDSQTAMVLVNAIVFKGLWEKAFKDEDTQAMPFRVTEQESKPVQMMYQIGLFRVASMASEKMKILELPFASGTMSMLVLLPDEVSGLEQLESIINFEKLTEWTSSNVMEERKIKVYLPRMKMEEKYNLTSVLMAMGITDVFSSSANLSGISSAESLKISQAVHAAHAEINEAGREVVGSAEAGVDAASVSEEFRADHPFLFCIKHIATNAVLFFGRCVSP

Assays:
[1] = tested on: ABLE T cells (LACK-specific TCR-transgenic); experiment: T cell antagonism assay; assay type: cell-based, mouse; conditions: for Inhibitory (antagonist) activity, overall: 0.1–100 μM, proliferation, IL-4 and IFN-γ
Method in brief: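 T cells: CD4+ cells enriched from BALB/c ABLE TCR-Cα0 spleen and lymph node by antibody/complement depletion (80% Vβ4+). APC: BALB/c TCR-Cα0 spleen cells, prepulsed 2 h at 37°C with 0.2 μM wild-type LACK peptide, washed, irradiated, then 2 h at 37°C with test peptide up to 100 μM (OVA323–336 control). 1.6 × 10^5 T cells/well were added. Cytokines were read by ELISA at 48 h; [3H]thymidine uptake over 48–66 h. Values are % inhibition versus prepulsed APC without added peptide.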

L. major LV39 [2] = tested on: L. major LV39; parameters: species or system Leishmania major; conditions: in vivo
[3] = tested on: ABLE T cells (LACK-specific TCR-transgenic); experiment: Stimulation of ABLE T cells in vitro by peptides; assay type: cell-based, mouse
Method in brief: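 Single-cell suspensions (red cells lysed) from spleen and lymph node of BALB/c ABLE TCR-Cα0 mice supplied both T cells and APC. They were plated at 10^6 cells/well in duplicate in RPMI 1640 with 10% heat-inactivated FCS, glutamine, pyruvate and β2-ME, with test peptides over a concentration range. At 48 h, supernatants went to sandwich ELISA against recombinant standards. Wells were then pulsed with 1 μCi [3H]thymidine and harvested 18 h later.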

[4] = tested on: Vβ4+ T cells of ABLE TCR-Cα^0 mice; conditions: mouse, in vivo
L. major LV39 [5] = tested on: L. major LV39; parameters: species or system Leishmania major; conditions: in vivo; remark: listed apart in the source
[6] = tested on: popliteal lymph node CD4+ T cells; conditions: mouse, in vivo
[7] = APC prepulsed with LACK peptide, 48 h ELISA

Molecule	Inhibitory (antagonist) activity, overall [1]	Inhibition of IFN-γ production [1, 7]	Inhibition of IL-4 production [1, 7]	Protection (L. major LV39 [2])	IL-4 production by ABLE T cells ([3]; 48 h supernatants, ELISA, detection limit 50 pg/ml)	IFN-γ production by ABLE T cells ([3]; 48 h supernatants, ELISA, detection limit 1 ng/ml)	Concentration without proliferation of ABLE T cells (highest tested) ([3]; no proliferation even at concentrations up to 4 μM, [3H]thymidine) [µM]	Total number of transgenic T cells in draining lymph nodes [4]	Protection (L. major LV39 [5])	Proliferation induced by LACK epitopes [6]
ICFSPSLENPIVVSGSWD [LACK-N164]	preferentially inhibited IL-4 production by ABLE T cells	inhibited consistently less	inhibited comparably to the LACK-K164 peptide	Subgroups of resistant and susceptible mice occurred	neither cytokine was detected	neither cytokine was detected	> 4			
ISQAVHAAHAEINE [OVA323–336, reference compound]	no inhibitory activity									
B1								2.9 × 10^5	in contrast to the LACK deletion mutant or OVA controls	No proliferation was induced
